Data set [1] is described as follows: Cytotoxicity against HEK293T cells assessed as reduction in cell viability after 24 hrs by CellTiter-Glo luminescent assay. It is filed as cell-based, HEK-293T. The following applies: human. The gist of the method:
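HEK 293T cell viability was measured by CellTiter-Glo luminescence after 24 h exposure to serial dilutions. Data were normalized to untreated cells (100%) and reagent background (0%). CC50, the concentration reducing viability by 50%, came from a five-parameter asymmetric fit.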
In general terms: In ATP-based viability assays light output follows the ATP content of the culture.

A further data set deals with Chikungunya virus. The data set can be described thus: Antiviral activity against full length Gaussia princeps Gluc-tagged Chikungunya virus IMT infected in HEK293T cells assessed as reduction in virus infection after 24 hrs by Gaussia luciferase reporter gene assay. The data set is classed as functional, cell-based. The following applies: HEK-293T.
The nature of data set [2]: Half life in human liver microsomes. The data set is classed as ADME, microsome. A digest of the protocol: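 Compounds were incubated with human liver microsomes. Half-life = ln(2)/slope, where the slope is ln(% detected) plotted against time, using the mean of at least 3 independent experiments.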
(In general: Microsomes from liver hold many membrane-bound enzymes, among them those of drug oxidation.)

Data set [3] in a line: Selectivity index, ratio of CC50 for HEK293T cells to EC50 for full length Gaussia princeps Gluc-tagged Chikungunya virus IMT. The following applies: human, read-out: Ratio CC50/EC50. The data set is classed as toxicity.

Experimental findings from ChEMBL document CHEMBL4007509, “Structural Optimizations of Thieno[3,2-b]pyrrole Derivatives for the Development of Metabolically Stable Inhibitors of Chikungunya Virus” (J Med Chem, 2017) are described below.

By CC50 is commonly meant the concentration giving 50% cytotoxicity. In general, EC50 refers to the concentration needed to bring the measured effect to its halfway point. The term half-life denotes how long it takes for the measured level to halve. A high value points to slow decline.

On to `CCCNC(=O)C1CCN(C(=O)c2cc3cc(Br)ccc3n2Cc2ccc(OC)cc2)CC1`, for which the half-maximal cytotoxic concentration (CC50) at 24 h in data set [1] was greater than 100 µM. In addition, the EC50 in the data set with Chikungunya virus is greater than 100 µM. The compound further had a half-life in data set [2] of 3.94 min.

On to `CCCNC(=O)C1CCN(C(=O)c2cc3[nH]cnc3n2Cc2ccc(OC)cc2)CC1`, for which, in data set [1], the cytotoxic concentration (CC50) at 24 h is greater than 100 µM. The selectivity ratio in data set [3] is greater than 2.3. In the data set with Chikungunya virus, the EC50 amounted to 42.8 µM. The compound also came in with a half-life in data set [2] of 76.2 min.

In data set [2], `CCCCC(=O)C1CCN(C(=O)c2cc3sccc3n2Cc2ccc(OC)cc2)CC1` registered a half-life of 6.3 min.

For the compound `CCCNC(=O)C1CN(C(=O)c2cc3sc(Br)cc3n2Cc2ccc(OC)cc2)C1`, the CC50 at 24 h in data set [1] was greater than 100 µM. Also, the selectivity ratio in data set [3] was greater than 7.4. For the same compound, the concentration giving a half-maximal response (EC50) with Chikungunya virus amounted to 13.6 µM. In addition, the half-life in data set [2] came to 7.73 min.

As to `CCCNC(=O)C1CCN(C(=O)c2cc3cc(Br)sc3n2Cc2ccc(OC)cc2)CC1`, the half-maximal cytotoxic concentration (CC50) at 24 h in data set [1] was greater than 100 µM. For the same compound, the selectivity ratio in data set [3] was greater than 7.3. Also, the EC50 with Chikungunya virus came out at 13.6 µM. The compound also yielded a half-life in data set [2] of 7.61 min.

As to `CCCNC(=O)[C@H]1CC[C@H](NC(=O)c2cc3sc(Br)cc3n2Cc2ccc(OC)cc2)CC1`, the half-maximal cytotoxic concentration (CC50) at 24 h in data set [1] is greater than 100 µM. In addition, the selectivity ratio in data set [3] is greater than 7. Also, in the data set on Chikungunya virus, the EC50 is 14.3 µM. Moreover, the half-life in data set [2] is 3.97 min.

The compound `CCCNC(=O)C1CCN(C(=O)c2cc3sc(C#N)cc3n2Cc2ccc(OC)cc2)CC1` yielded a half-life in data set [2] of 11.2 min.

For the compound `CCCNC(=O)C1CCN(C(=O)c2ccc(Br)n2Cc2ccc(OC)cc2)CC1`, in data set [1], the cytotoxic concentration (CC50) at 24 h is greater than 100 µM. For the same compound, the selectivity ratio in data set [3] is greater than 6. Further, the 50% effective concentration (EC50) in the data set with Chikungunya virus stood at 16.8 µM. For the same compound, the half-life in data set [2] is 7.32 min.

For the compound `CCCNC(=O)[C@@H]1C[C@H]2CCC[C@@H](C1)[C@@H]2NC(=O)c1cc2sc(Br)cc2n1Cc1ccc(OC)cc1`, the CC50 at 24 h in data set [1] was greater than 100 µM. Moreover, the selectivity ratio in data set [3] was greater than 7.1. In addition, the 50% effective concentration (EC50) with Chikungunya virus stood at 14 µM. The same compound showed a half-life in data set [2] of 45.1 min.

With `CCCNC(=O)C1CCN(C(=O)c2cc(Br)cn2Cc2ccc(OC)cc2)CC1`, the CC50 at 24 h in data set [1] turned out to be 55 µM. Further, the selectivity ratio in data set [3] is 2.6. Also, in the data set with Chikungunya virus, the concentration giving a half-maximal response (EC50) was found to be 21.4 µM. This compound displayed a half-life in data set [2] of 2.17 min.

Turning to `CCCNC(=O)[C@H]1[C@@H]2CCC[C@H]1CN(C(=O)c1cc3sc(Br)nc3n1Cc1ccc(OC)cc1)C2`, the CC50 at 24 h in data set [1] is 57.5 µM. The selectivity ratio in data set [3] came to 4.3. Moreover, the EC50 in the data set with Chikungunya virus stood at 13.4 µM. For the same compound, the half-life in data set [2] came out at 2.89 min.

Turning to `CCCNC(=O)C1CCN(C(=O)c2cc3sccc3n2Cc2ccc(Cl)cc2)CC1`, the half-life in data set [2] was 10.3 min.

`CCCNC(=O)C1CC12CN(C(=O)c1cc3sc(Br)cc3n1Cc1ccc(OC)cc1)C2` (stereo not drawn): the 50% cytotoxic concentration (CC50) at 24 h in data set [1] is greater than 100 µM. Besides, the selectivity ratio in data set [3] is greater than 5. Besides, the EC50 with Chikungunya virus was 20.2 µM. The compound also yielded a half-life in data set [2] of 19.5 min.

Turning to `CCCNC(=O)C1CCN(C(=O)c2cc3sc(-c4ccccc4F)cc3n2Cc2ccc(OC)cc2)CC1`, the half-life in data set [2] turned out to be 35.5 min.

Compound `CCCNC(=O)C1CCN(C(=O)c2cc3sc(C)cc3n2Cc2ccc(OC)cc2)CC1` displayed a half-life in data set [2] of 2.69 min.

For the compound `CCCNC(=O)[C@@H]1CCCN1C(=O)c1cc2sc(Br)cc2n1Cc1ccc(OC)cc1`, the cytotoxic concentration (CC50) at 24 h in data set [1] was determined as 72.4 µM. The selectivity ratio in data set [3] turned out to be 3.4. For the same compound, the concentration for a half-maximal effect (EC50) in the data set with Chikungunya virus came out at 21.2 µM. In data set [2], this compound registered a half-life of 18.2 min.

Turning to `CCCNC(=O)[C@@H]1C[C@H]2CCC[C@@H](C1)[C@H]2NC(=O)c1cc2sc(Br)cc2n1Cc1ccc(OC)cc1`, the cytotoxic concentration (CC50) at 24 h in data set [1] was greater than 100 µM. For the same compound, in the data set with Chikungunya virus, the EC50 is greater than 100 µM.

On to `CCCNC(=O)[C@H]1CC[C@@H](NC(=O)c2cc3sc(Br)cc3n2Cc2ccc(OC)cc2)CC1`, for which, in data set [1], the cytotoxic concentration (CC50) at 24 h was greater than 100 µM. In addition, the half-maximal effective concentration (EC50) in the data set with Chikungunya virus is greater than 100 µM.

Take `CCCNC(=O)C1CCN(C(=O)c2cc3sccc3n2Cc2ccc(OC)cc2)CC1`: the selectivity ratio in data set [3] was 2.7. Moreover, the EC50 in the data set on Chikungunya virus is 7 µM. Further, in data set [2], the half-life worked out at 10.6 min.

Turning to `CCCNC(=O)[C@@H]1[C@@H]2CCC[C@H]1CN(C(=O)c1cc3sc(Br)cc3n1Cc1ccc(OC)cc1)C2`, in data set [1], the CC50 at 24 h was greater than 100 µM. For the same compound, in data set [3], the selectivity ratio is greater than 7.9. The concentration giving a half-maximal response (EC50) in the data set on Chikungunya virus turned out to be 12.6 µM.
